Test results published in ChEMBL document CHEMBL3098020, “Synthesis and biological evaluation of novel 2-amino-3-aroyl-4-neopentyl-5-substituted thiophene derivatives as allosteric enhancers of the A₁ adenosine receptor” (Bioorg Med Chem, 2014).

Assays:
[1] = biological target: T1, Adenosine receptor A1 (Homo sapiens) (UniProt P30542); test: (§1) Allosteric enhancement of human adenosine A1 receptor expressed in CHO cells assessed as inhibition of forskolin-stimulated cAMP production at 10 uM preincubated for 10 mins followed by forskolin challenge measured after 5 mins by scintillation counting analysis relative to control; type: functional, cell-based
T1 sequence (whole entry): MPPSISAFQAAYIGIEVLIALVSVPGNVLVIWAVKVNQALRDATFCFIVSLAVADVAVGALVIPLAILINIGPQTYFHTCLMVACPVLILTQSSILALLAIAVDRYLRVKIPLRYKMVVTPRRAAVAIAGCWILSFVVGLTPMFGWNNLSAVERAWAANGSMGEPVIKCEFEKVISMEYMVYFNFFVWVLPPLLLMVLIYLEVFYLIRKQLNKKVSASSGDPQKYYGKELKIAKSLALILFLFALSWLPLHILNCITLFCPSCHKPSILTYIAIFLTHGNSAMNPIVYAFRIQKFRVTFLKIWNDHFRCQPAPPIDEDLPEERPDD
Summary of the method: (§2)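 hA1-CHO cells (10⁶ cells/mL) in phosphate buffer with adenosine deaminase 1.0 IU/mL and Ro 20-1724 0.5 mM, preincubated 10 min at 37 °C. Compound added for 10 min, alone or at 100 nM with CCPA 1 pM. Forskolin 1 µM added for 5 min, stopped with cold 6% TCA. cAMP measured by [³H]-cAMP competition protein-binding assay; percent inhibition versus control; three experiments.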

[2] = biological target: Adenosine receptor A2a (Homo sapiens) (UniProt P29274); test: Displacement of [3H]-ZM241385 from human adenosine A2A receptor expressed in CHO cell membranes at 10 uM by scintillation counting analysis relative to control
Summary of the method: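 A2A-expressing CHO membranes, pretreated with adenosine deaminase, in 50 mM Tris-HCl, 10 mM MgCl₂ pH 7.4 with 1 nM [³H]ZM 241385. Incubated 60 min at 4 °C. Compound 10 µM in 1% DMSO final. Filtration and scintillation counting; percent inhibition of specific binding.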

[3] = biological target: T1, Adenosine receptor A1 (Homo sapiens); test: Potentiation of CCPA-induced displacement of [3H]-DPCPX from human adenosine A1 receptor expressed in CHO cell membranes at 10 uM after 90 mins relative to CCPA-treated control
Summary of the method: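 CCPA (0.01 nM–1 µM) competition against [³H]DPCPX in hA1-CHO membranes, with or without compound at 10 µM. Nonspecific binding defined with 1 µM DPCPX. Ki calculated from IC50 by the Cheng-Prusoff equation; CCPA Ki shift given as fold change; three experiments.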

[4] = biological target: T2, Adenosine receptor A3 (Homo sapiens) (UniProt P0DMS8); test: Displacement of [3H]-MRE-3008-F20 from human adenosine A3 receptor expressed in CHO cell membranes at 10 uM by scintillation counting analysis relative to control
T2 sequence (whole entry): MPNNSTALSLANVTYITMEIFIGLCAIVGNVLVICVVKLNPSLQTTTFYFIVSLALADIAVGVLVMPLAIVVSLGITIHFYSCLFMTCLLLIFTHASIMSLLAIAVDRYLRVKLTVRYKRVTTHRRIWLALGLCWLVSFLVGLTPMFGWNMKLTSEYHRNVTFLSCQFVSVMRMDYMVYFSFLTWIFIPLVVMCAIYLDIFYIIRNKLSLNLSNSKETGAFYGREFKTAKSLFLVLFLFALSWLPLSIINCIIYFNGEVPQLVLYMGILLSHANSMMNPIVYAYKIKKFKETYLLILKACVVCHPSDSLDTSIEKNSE
Summary of the method: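 A3-expressing CHO membranes in 50 mM Tris-HCl, 10 mM MgCl₂, 1 mM EDTA pH 7.4 with 2 nM [³H]MRE-3008-F20. Incubated 120 min at 4 °C. Compound 10 µM in 1% DMSO final. Filtration and scintillation counting; percent inhibition of specific binding.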

[5] = biological target: T1, Adenosine receptor A1 (Homo sapiens); test: as §1, with “100 nM” for “10 uM”, “analysis in presence of CCPA” for “analysis”; type: functional, cell-based; summary of the method: as §2
[6] = biological target: T1, Adenosine receptor A1 (Homo sapiens); test: Displacement of [3H]-DPCPX from human adenosine A1 receptor expressed in CHO cell membranes at 10 uM by scintillation counting analysis relative to control
Summary of the method: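 hA1-CHO membranes, pretreated with adenosine deaminase, in 50 mM Tris-HCl pH 7.4 with 1 nM [³H]DPCPX. Incubated 120 min at 25 °C. Compound 10 µM added from 100-fold DMSO stock, 1% DMSO final. Bound ligand collected on glass-fibre filters and counted by scintillation; percent inhibition of specific binding.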

[7] = biological target: T1, Adenosine receptor A1 (Homo sapiens); test: Potentiation of [3H]CCPA binding to human adenosine A1 receptor expressed in CHO cell membranes at 10 uM after 90 mins relative to [3H]CCPA-treated control

Chain of Adenosine receptor A2a (Homo sapiens) (P29274 whole entry): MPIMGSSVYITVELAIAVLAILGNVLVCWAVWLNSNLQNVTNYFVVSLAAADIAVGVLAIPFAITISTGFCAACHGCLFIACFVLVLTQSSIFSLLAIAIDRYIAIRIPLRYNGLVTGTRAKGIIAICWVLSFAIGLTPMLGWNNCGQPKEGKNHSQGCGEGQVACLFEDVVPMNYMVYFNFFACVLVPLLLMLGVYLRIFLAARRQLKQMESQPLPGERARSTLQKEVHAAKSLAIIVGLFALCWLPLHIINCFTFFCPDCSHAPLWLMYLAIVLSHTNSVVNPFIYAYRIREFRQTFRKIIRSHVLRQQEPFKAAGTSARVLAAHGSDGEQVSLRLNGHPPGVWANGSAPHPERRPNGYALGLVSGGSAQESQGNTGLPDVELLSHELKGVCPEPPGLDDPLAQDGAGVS

inhibition [1] [%] | inhibition [2] [%] | fold change (FC) [3] | inhibition [4] [%] | inhibition [5] [%] | inhibition [6] [%] | fold change (FC) [7] | Compound
48 | 1 | 3.6 | 1 | 49 | 1 | 5.3 | CC(C)(C)Cc1c(-c2ccc(F)cc2F)sc(N)c1C(=O)c1ccc(Cl)cc1
53 | 1 | 3.7 | 2 | 56 | 1 | 6 | COc1ccc(-c2sc(N)c(C(=O)c3cccc(Cl)c3)c2CC(C)(C)C)cc1
38 | 1 | 3.6 | 1 | 39 | 1 | 4 | CC(C)(C)Cc1c(-c2ccccc2)sc(N)c1C(=O)c1cccc(C(F)(F)F)c1
61 | 1 | 5.2 | 1 | 59 | 1 | 6.6 | CC(C)(C)Cc1c(-c2ccc3c(c2)OCO3)sc(N)c1C(=O)c1ccc(Cl)cc1
35 | 6 | 1.6 | 5 | 37 | 1 | 3.9 | CC(C)(C)Cc1csc(N)c1C(=O)c1ccc(Cl)cc1
52 | 1 | 4.4 | 1 | 55 | 1 | 6.8 | CC(C)(C)Cc1c(-c2ccccc2)sc(N)c1C(=O)c1ccc(Cl)cc1Cl
27 | 1 | 1.7 | 1 | 31 | 1 | 2.5 | CC(C)(C)Cc1c(-c2cn[nH]c2)sc(N)c1C(=O)c1ccc(Cl)cc1
62 | 6 | 5 | 1 | 61 | 1 | 6.7 | Cc1ccc(C(=O)c2c(N)sc(-c3ccccc3)c2CC(C)(C)C)cc1
24 | 6 | 1.7 | 1 | 26 | 1 | 2.1 | Nc1sc(-c2ccccc2)c(-c2ccccc2)c1C(=O)c1ccc(Cl)cc1
43 | 1 | 2 | 10 | 41 | 1 | 4.1 | CC(C)(C)Cc1csc(N)c1C(=O)c1ccc(Cl)c(Cl)c1
47 | 1 | 2.7 | 1 | 49 | 1 | 4.1 | Cc1ccccc1-c1sc(N)c(C(=O)c2ccc(Cl)cc2)c1CC(C)(C)C
16 | 1 | 1.6 | 1 | 18 | 1 | 1.5 | Cc1csc(N)c1C(=O)c1ccc(Cl)cc1
45 | 1 | 1.5 | 8 | 42 | 2 | 4.3 | CC(C)(C)Cc1csc(N)c1C(=O)c1cccc(Cl)c1
51 | 1 | 2.8 | 11 | 53 | 1 | 4.8 | CC(C)(C)Cc1c(/C=C/c2ccc(Cl)cc2)sc(N)c1C(=O)c1ccc(Cl)cc1
53 | 1 | 3.3 | 1 | 55 | 1 | 5.5 | COCCOc1ccc(-c2sc(N)c(C(=O)c3ccc(Cl)cc3)c2CC(C)(C)C)cc1
17 | 1 | 3.4 | 1 | 19 | 1 | 1.6 | CC(C)Cc1csc(N)c1C(=O)c1ccc(Cl)cc1
54 | 1 | 4.3 | 1 | 52 | 1 | 6 | COc1ccc(-c2sc(N)c(C(=O)c3ccc(Cl)c(Cl)c3)c2CC(C)(C)C)cc1
42 | 1 | 4 | 1 | 40 | 1 | 4.5 | CC(C)(C)Cc1c(Br)sc(N)c1C(=O)c1ccc(Cl)c(Cl)c1
57 | 1 | 6 | 1 | 58 | 1 | 6.4 | Cc1ccc(-c2sc(N)c(C(=O)c3ccc(Cl)cc3)c2CC(C)(C)C)cc1
56 | 1 | 4.6 | 1 | 55 | 1 | 6.4 | CC(C)(C)Cc1c(-c2ccc(OC(F)(F)F)cc2)sc(N)c1C(=O)c1ccc(Cl)cc1
44 | 1 | 1.8 | 1 | 46 | 2 | 4 | COc1ccc(-c2sc(N)c(C(=O)c3cccc(C(F)(F)F)c3)c2CC(C)(C)C)cc1
45 | 2 | 2.4 | 1 | 46 | 1 | 4.2 | CC(C)(C)Cc1c(-c2c(F)cccc2F)sc(N)c1C(=O)c1ccc(Cl)cc1
60 | 3 | 4.9 | 1 | 63 | 1 | 6.1 | CC(C)(C)Cc1c(-c2cccc(F)c2F)sc(N)c1C(=O)c1ccc(Cl)cc1
49 | 1 | 3 | 4 | 50 | 1 | 4.4 | CC(C)(C)Cc1c(Br)sc(N)c1C(=O)c1cccc(C(F)(F)F)c1
16 | 1 | 1.6 | 1 | 21 | 1 | 1.4 | Cc1sc(N)c(C(=O)c2ccc(Cl)cc2)c1-c1ccccc1
64 | 3 | 5.4 | 5 | 60 | 1 | 7.4 | COc1ccc(-c2sc(N)c(C(=O)c3ccc(C)cc3)c2CC(C)(C)C)cc1
– | 1 | 1.5 | – | – | 1 | 1.3 | Cc1sc(N)c(C(=O)c2cccc(C(F)(F)F)c2)c1C
